The values that follow come from ChEMBL document CHEMBL4257536, “Pharmacophore-based tailoring of biphenyl amide derivatives as selective 5-hydroxytryptamine 2B receptor antagonists” (Medchemcomm, 2018).

The target in data set [1] is T1, 5-hydroxytryptamine receptor 2B (Homo sapiens, UniProt P41595). As to the kind of experiment: Ratio of IC50 for antagonist activity at recombinant human 5-HT2B receptor in presence of human serum albumin to IC50 for antagonist activity at recombinant human 5-HT2B receptor in absence of human serum albumin. A digest of the protocol:
(§1)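 IC50 was measured in the CHO-K1/5-HT2B calcium-flux assay twice, once in buffer alone and once with 4% HSA added. The ratio compares the IC50 with HSA to the IC50 without it. Run in triplicate.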

Data set [2] has as its target 5-hydroxytryptamine receptor 2A (Homo sapiens, UniProt P28223). As to the kind of experiment: Displacement of [3H]ketanserin from human 5HT2A receptor expressed in HEKT cell membranes after 1.5 hrs by liquid scintillation counting method. In kind it is cell-based. On the technique in general: Displacement assays read how much labelled ligand stays bound in the presence of the test substance.

The target of data set [3] is T1, 5-hydroxytryptamine receptor 2B. Put plainly: Displacement of [3H]LSD from human 5HT2B receptor expressed in HEK cells membranes after 1.5 hrs by liquid scintillation counting method. It is filed as cell membranes.
For data set [4], the target named is T2, 5-hydroxytryptamine receptor 1A (Homo sapiens, UniProt P08908).
T2 sequence (P08908 whole entry): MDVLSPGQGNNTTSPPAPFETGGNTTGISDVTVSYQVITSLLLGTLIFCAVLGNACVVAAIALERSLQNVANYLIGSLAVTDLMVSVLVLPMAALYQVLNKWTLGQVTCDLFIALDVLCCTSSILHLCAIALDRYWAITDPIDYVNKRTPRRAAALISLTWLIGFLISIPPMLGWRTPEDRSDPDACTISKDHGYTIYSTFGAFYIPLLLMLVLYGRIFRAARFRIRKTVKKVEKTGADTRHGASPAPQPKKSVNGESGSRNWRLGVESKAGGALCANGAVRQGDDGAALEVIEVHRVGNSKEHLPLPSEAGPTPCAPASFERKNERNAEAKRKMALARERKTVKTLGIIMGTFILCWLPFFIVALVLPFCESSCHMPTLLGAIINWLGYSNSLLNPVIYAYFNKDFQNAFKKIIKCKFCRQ
As to the kind of experiment: Displacement of [3H]8-OH-DPAT from human 5HT1A receptor expressed in CHO cell membranes after 1.5 hrs by liquid scintillation counting method. The essentials: (§2)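 Ki determination by radioligand displacement in triplicate. Reference radioligands: [3H]5-HT for 5-HT1E, [3H]8-OH-DPAT for 5-HT1A, [3H]GR127543 for 5-HT1B, [3H]LY278584 for 5-HT3.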

Data set [5] concerns the target 5-hydroxytryptamine receptor 1E (Homo sapiens, UniProt P28566). Put plainly: Displacement of [3H]5-HT from human 5HT1E receptor expressed in HEKT cell membranes after 1.5 hrs by liquid scintillation counting method. A digest of the protocol:
as §2

Data set [6] concerns the target 5-hydroxytryptamine receptor 1B (Homo sapiens, UniProt P28222). As to the kind of experiment: Displacement of [3H]GR127543 from human 5HT1B receptor expressed in HEK cell membranes after 1.5 hrs by liquid scintillation counting method. The essentials:
as §2

The target in data set [7] is T3, 5-hydroxytryptamine receptor 2C (Homo sapiens, UniProt P28335).
T3 sequence (P28335 whole entry): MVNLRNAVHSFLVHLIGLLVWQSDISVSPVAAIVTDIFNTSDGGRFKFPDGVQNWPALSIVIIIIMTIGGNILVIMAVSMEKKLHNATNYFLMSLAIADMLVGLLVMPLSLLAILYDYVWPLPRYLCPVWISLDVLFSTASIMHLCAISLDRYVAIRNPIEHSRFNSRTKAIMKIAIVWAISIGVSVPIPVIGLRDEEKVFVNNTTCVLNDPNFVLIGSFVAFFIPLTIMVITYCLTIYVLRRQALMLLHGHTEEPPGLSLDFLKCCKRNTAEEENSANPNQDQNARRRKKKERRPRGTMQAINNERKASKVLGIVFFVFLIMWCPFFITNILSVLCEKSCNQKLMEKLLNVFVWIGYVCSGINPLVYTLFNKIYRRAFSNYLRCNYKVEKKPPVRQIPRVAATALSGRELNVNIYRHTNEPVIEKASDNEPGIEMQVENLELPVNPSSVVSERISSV
Put plainly: Displacement of [3H]LSD from human 5HT2C receptor expressed in HEKT cell membranes after 1.5 hrs by liquid scintillation counting method.

In data set [8] the target is T4, 5-hydroxytryptamine receptor 3A (Homo sapiens, UniProt P46098).
T4 sequence (P46098 whole entry): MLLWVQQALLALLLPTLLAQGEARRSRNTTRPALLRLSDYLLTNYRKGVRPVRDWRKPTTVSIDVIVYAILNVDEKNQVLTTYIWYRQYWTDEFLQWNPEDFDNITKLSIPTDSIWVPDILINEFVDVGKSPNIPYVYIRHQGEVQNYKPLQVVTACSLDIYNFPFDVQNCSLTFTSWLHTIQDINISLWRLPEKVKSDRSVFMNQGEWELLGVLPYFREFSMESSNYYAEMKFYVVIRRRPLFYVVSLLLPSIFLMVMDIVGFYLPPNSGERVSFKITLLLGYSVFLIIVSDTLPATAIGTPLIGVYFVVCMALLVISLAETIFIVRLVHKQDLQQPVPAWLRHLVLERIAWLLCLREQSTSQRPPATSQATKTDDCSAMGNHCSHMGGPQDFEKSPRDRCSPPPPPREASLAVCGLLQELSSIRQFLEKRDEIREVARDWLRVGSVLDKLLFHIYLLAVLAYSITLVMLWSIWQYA
Put plainly: Displacement of [3H]LY278584 from human 5HT3 receptor expressed in HEKT cell membranes after 1.5 hrs by liquid scintillation counting method.

The next data set is filed under the species Homo sapiens. Put plainly: Selectivity ratio of Ki for human 5HT1B receptor to Ki for human 5HT2B receptor. The essentials: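 Ki values from radioligand displacement run in triplicate, using [3H]GR127543 for 5-HT1B and [3H]LSD for 5-HT2B. The ratio compares the 5-HT1B Ki to the 5-HT2B Ki.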
Data set [9] is described as follows: Apparent permeability across apical side to basolateral side in human Caco2 cells. In kind it is ADME, cell-based. Conditions: Caco-2. For orientation: Caco-2 cells form a polarised layer with tight junctions and transporters.
Data set [10] concerns the target T1, 5-hydroxytryptamine receptor 2B. Put plainly: Antagonist activity at recombinant human 5-HT2B receptor expressed in CHOK1 cells assessed as inhibition of serotonin-induced calcium flux preincubated for 60 mins at 37 degC followed by incubation at room temperature for 15 mins and subsequent addition of serotonin and measured for 100 secs in presence of human serum albumin by fluorescence assay. It is filed as functional, cell-based. The essentials:
as §1
A general note: A change in cytosolic calcium serves as a functional read-out for many receptors and channels.

Data set [11] has the same target. Put plainly: Antagonist activity at recombinant human 5-HT2B receptor expressed in CHOK1 cells assessed as inhibition of serotonin-induced calcium flux at 1 to 10 uM preincubated for 60 mins at 37 degC followed by incubation at room temperature for 15 mins and subsequent addition of serotonin and measured for 100 secs by fluorescence assay relative to control. In kind it is functional, cell-based. The essentials: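 Calcium-flux functional assay in CHO-K1 cells stably expressing 5-HT2B. Compounds were screened at 10 μM and 1 μM, and the value is % inhibition of 5-HT2B activity. Run in triplicate.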

Data set [12] is described as follows: Half life of compound in fasted state simulated gastric fluid at pH 1.6. In kind it is ADME.
Data set [13] can be described thus: Half life of compound in fasted state simulated intestinal fluid at pH 6.5. In kind it is ADME.
Data set [14] is described as follows: Half life in rat liver microsomes. In kind it is ADME, microsome.
A short description of data set [15]: Apparent permeability across basolateral side to apical side in human Caco2 cells. In kind it is ADME, cell-based. Conditions: Caco-2.
Data set [16] can be described thus: Metabolic stability in human plasma assessed as compound remaining measured after 120 mins. In kind it is ADME, cell-free. Conditions: read-out: Stability.
The next data set deals with HepG2. As to the kind of experiment: Cytotoxicity against human HepG2 cells by MTT assay. In kind it is cell-based.
Data set [17] deals with T1, 5-hydroxytryptamine receptor 2B. Put plainly: Antagonist activity at recombinant human 5-HT2B receptor expressed in CHOK1 cells assessed as inhibition of serotonin-induced calcium flux preincubated for 60 mins at 37 degC followed by incubation at room temperature for 15 mins and subsequent addition of serotonin and measured for 100 secs by fluorescence assay. It is filed as functional, cell-based. The essentials: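 5-HT2B antagonist IC50 came from a dose-response curve in a calcium-flux assay in the CHO-K1/5-HT2B cell line. Run in triplicate.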

Chain of 5-hydroxytryptamine receptor 1B (P28222 whole entry): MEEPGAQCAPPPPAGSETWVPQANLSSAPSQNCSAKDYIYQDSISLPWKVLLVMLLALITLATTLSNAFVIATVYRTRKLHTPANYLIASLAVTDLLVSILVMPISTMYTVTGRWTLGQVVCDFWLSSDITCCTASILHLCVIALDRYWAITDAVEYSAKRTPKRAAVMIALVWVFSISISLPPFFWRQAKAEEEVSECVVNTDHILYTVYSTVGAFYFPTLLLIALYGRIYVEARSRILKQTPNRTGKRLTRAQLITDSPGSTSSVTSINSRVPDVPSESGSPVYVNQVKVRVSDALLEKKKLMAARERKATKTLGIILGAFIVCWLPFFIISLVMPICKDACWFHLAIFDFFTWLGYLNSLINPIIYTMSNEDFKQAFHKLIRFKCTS
Chain of 5-hydroxytryptamine receptor 1E (P28566 whole entry): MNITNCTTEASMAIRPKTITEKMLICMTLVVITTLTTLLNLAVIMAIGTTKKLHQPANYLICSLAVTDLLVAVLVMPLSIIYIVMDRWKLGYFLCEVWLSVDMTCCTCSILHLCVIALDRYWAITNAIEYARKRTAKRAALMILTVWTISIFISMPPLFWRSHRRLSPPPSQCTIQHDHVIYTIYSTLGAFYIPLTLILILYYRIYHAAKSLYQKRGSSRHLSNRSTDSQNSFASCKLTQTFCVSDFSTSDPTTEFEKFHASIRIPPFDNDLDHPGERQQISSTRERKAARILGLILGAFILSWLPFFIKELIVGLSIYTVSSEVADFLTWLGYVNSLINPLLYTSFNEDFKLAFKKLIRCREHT
T1 sequence (P41595 whole entry): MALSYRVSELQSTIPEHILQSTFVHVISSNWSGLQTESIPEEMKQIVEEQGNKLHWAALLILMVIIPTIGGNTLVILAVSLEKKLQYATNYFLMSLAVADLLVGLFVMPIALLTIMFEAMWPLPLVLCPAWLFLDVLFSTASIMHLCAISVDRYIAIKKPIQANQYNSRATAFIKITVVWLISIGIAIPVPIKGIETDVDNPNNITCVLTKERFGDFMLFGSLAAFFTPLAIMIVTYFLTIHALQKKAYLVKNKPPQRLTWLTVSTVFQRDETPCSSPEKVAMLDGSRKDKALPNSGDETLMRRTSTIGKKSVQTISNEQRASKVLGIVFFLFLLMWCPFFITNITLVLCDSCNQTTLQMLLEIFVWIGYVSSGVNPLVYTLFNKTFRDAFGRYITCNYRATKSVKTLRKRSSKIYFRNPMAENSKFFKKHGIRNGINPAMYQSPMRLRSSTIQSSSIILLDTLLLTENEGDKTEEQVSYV
Chain of 5-hydroxytryptamine receptor 2A (P28223 whole entry): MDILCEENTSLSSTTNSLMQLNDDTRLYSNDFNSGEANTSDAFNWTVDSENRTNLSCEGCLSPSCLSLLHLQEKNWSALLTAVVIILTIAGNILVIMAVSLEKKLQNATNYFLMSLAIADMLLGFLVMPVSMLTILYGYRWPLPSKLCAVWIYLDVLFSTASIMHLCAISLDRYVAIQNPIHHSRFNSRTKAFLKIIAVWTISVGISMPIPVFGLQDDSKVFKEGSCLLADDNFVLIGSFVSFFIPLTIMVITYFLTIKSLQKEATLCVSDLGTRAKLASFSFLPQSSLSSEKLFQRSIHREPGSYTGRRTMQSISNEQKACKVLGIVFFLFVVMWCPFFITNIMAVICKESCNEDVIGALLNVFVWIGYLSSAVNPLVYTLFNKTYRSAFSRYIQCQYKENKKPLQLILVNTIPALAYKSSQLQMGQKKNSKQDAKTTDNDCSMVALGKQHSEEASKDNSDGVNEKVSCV

In the case of `CC(C)c1cc(-c2ccc(F)c3ccccc23)nc(N)n1`, in [1], the Ratio IC50 worked out at 27.
`O=C(NCc1ccccc1)C1CCN(C(=O)c2ccc(-c3ccccc3)cc2)CC1`: the inhibition constant Ki – broadly, a measure of affinity in units of concentration, obtained from inhibition or displacement – was 6790 nM in data set [2]; 569 nM in data set [3]; 9390 nM in data set [4]; over 10000 nM in data set [5]; 8590 nM in [6]; 986 nM in [7]. In [8], this compound showed an inhibitory constant (Ki) of over 10000 nM. The Ratio Ki in the data set filed under Homo sapiens stood at 15.
In turn, `Cc1nc2sccn2c(=O)c1CCN1CCC(=C(c2ccc(F)cc2)c2ccc(F)cc2)CC1` [RITANSERIN] displayed an inhibitory constant (Ki) in data set [7] of 1.9 nM.
For the compound `O=C(c1ccc(-c2ccccc2)cc1)N1CCC(c2nc3ccccc3[nH]2)CC1`, the Ratio IC50 in data set [1] was found to be 500.
Consider `O=C(NCCc1c[nH]c2ccccc12)C1CCN(C(=O)c2ccc(-c3ccccc3)cc2)CC1`, for which, in data set [9], the Papp A→B (usually the apparent permeability from the apical to the basolateral side of a cell layer) was found to be 16.3 ×10⁻⁶ cm/s. Moreover, the IC50 (in general, the concentration that gives 50% inhibition) in data set [10] was 18.7 nM; with HepG2 it was over 50000 nM; in data set [17] it was 14.1 nM. Also, the Ki in [2] is 2460 nM; in [3], 4.5 nM; in data set [4] it was 603 nM; in [5], over 10000 nM; in [6] it was 3410 nM; in data set [7] it was 473 nM. Moreover, in data set [8], the Ki was over 10000 nM. The inhibition (usually how much of the control response was suppressed) in data set [11] was over 95%. The half-life (in general, the time in which the quantity being followed falls by half) was 4.32 h in data set [12], over 8.33 h in data set [13] and 2.98 h in data set [14]. Also, the Papp B→A (usually the apparent permeability from the basolateral to the apical side of a cell layer) in data set [15] was 32.8 ×10⁻⁶ cm/s. The remaining at 2 h in data set [16] worked out at 97.4%.
`Cc1cc2c(cc1Cl)N(C(=O)Nc1ccnc3ccccc13)CC2`: the Ratio IC50 in data set [1] stood at 50.
As to `O=C(NCCc1c[nH]c2ccccc12)C1CCN(C(=O)c2ccccc2)CC1`, the inhibitory constant (Ki) is 5690 nM in data set [2]; 79.3 nM in data set [3]; 5400 nM in data set [4]; over 10000 nM in data set [5]; 7600 nM in data set [6]; 749 nM in data set [7]. The same compound had an inhibitory constant (Ki) in data set [8] of over 10000 nM.
